From PubChem
Shown are actives, neighbours in structure and some others; about 2.2% of the full set was active somewhere.
FGF22 binding – binders of recombinant human FGF22 by thermal shift; Q9HCT0; SYPRO orange fluorescence; percent of sucrose octasulfate shift, DMSO zero; activity (Tm shift, normalised), % at 9.99 µM; 340,000 compounds, 1.5% hits;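 active = mean Tm shift, scaled 0 neutral to 100 positive control, at about 1.3% or above, every replicate too, limit read from the data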
Target sequence (Q9HCT0 whole entry, looked up): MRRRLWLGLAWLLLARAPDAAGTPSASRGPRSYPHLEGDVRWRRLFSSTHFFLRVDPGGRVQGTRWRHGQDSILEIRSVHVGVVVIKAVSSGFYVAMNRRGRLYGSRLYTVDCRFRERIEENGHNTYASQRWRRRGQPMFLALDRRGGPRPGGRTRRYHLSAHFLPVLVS
FN deposit inh – fibronectin deposition inhibition; AH1F fibroblasts, Alexa488-fibronectin deposition fluorescence, overnight; inhibition, % at 12.6 µM; 350,000 compounds, 0.086% hits;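 active = mean inhibition across replicates of 30% or more, regardless of how many single replicates reach that level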;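 also: positive control wells lacked labelled fibronectin entirely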
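Test system: AH1F fibroblast monolayer depositing Alexa488-labelled fibronectin into matrix. Input: 10000 cells per well. Technique: fluorescence, ex 485 nm, em 525 nm. Buffer or medium: DMEM plus 2% serum, read in PBS. Timing: 1 h cell adhesion before compound, then overnight fibronectin incubation. Compound: single dose, pinned. Read-out basis: inhibition from reduced deposited-fibronectin fluorescence.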
PGC1a acetyl inh – modulators of PGC1a acetylation | 350,000 compounds, 0.17% hits | inhibition, % at 15.6 µM | U2OS PGC1a acetylation, AlphaScreen anti-acetyl-lysine; with virally co-expressed GCN5 acetyltransferase;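 active = every replicate shows inhibition of at least 40%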;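 also: 0% = neutral control wells and 100% = positive control wells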
ERAP1 inh – blocks human ERAP1 aminopeptidase activity. Q9NZ08. recombinant ERAP1, Leu-AMC fluorescence, 60 min. inhibition, % at 10.7 µM. 340,000 compounds, 0.15% hits. AID 652197;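 active = mean replicate inhibition of at least 30%, or all replicates individually reaching that 30% level; inactive = mean below 30% and not every replicate reaching it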;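 also: 0% = neutral control wells and 100% = L-leucinethiol positive control wells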
SIRT5 inh – sirtuin-5 (human) deacylase inhibition | AID 652115 | 330,000 compounds, 1.1% hits | inhibition, % at 15 µM | Q9NXA8 | Purified SirT5, succinyl-peptide AMC, trypsin-coupled fluorescence; in the data active = inhibition above about 15%
Target sequence (Q9NXA8 whole entry, looked up): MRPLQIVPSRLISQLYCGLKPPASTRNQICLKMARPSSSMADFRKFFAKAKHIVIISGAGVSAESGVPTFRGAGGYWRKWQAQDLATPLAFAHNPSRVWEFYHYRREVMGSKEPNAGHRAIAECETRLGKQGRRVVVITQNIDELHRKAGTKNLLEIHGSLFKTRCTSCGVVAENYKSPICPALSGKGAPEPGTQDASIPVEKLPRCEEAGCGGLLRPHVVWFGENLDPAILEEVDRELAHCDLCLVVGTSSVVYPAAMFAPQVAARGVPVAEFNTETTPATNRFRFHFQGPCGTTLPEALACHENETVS
An asterisk follows results filed as active; ? = inconclusive; / = no result given.

SMILES	FGF22 binding	FN deposit inh	PGC1a acetyl inh	ERAP1 inh	SIRT5 inh
COc1ccc(CN2C(=O)C(CC(=O)NCCCN(C)C)CC(C(=O)N(C(C)C)C(C)C)=C2C)cc1 (stereo not given)	0	1	-8	/	-3
CCNC(=O)C[C@H]1CC[C@H]2[C@H](COc3ccc(NC(=O)c4cccc(OC)c4)cc3C(=O)N2C)O1	0	10	2	2	-1
CC12CC(c3ccccc3O1)C(/C(N)=N/NC(=O)c1ccc(F)cc1)C(=O)N2 (stereo not given)	1	-10	/	1	16*
C[C@H]1CN([C@@H](C)CO)C(=O)c2cccc(NS(=O)(=O)c3ccccc3)c2O[C@H]1CN(C)S(=O)(=O)c1ccccc1	-1	/	-1	1	1
C[C@@H]1CCCCO[C@@H](CN(C)C(=O)c2ccncc2)[C@H](C)CN([C@H](C)CO)C(=O)c2cc(NC(=O)c3ccccc3)ccc2O1	0	/	-8	2	0
O=C(Cc1ccccc1)NC1CCN(C(=O)c2ccc([N+](=O)[O-])cc2)CC1	0	-2	0	-1	-4
CC1CCCCN1C(=O)CCc1nnc(Cc2c[nH]c3ccccc23)o1 (stereo not given)	44*	10	/	-4	-3
O=C(N/N=C/c1ccncc1)c1cc([N+](=O)[O-])cc([N+](=O)[O-])c1	/	7	/	/	/
CN(C)C(C(=O)NC1CCCCC1)c1ccc(Cl)cc1 (stereo not given)	/	6	-8	/	/
C[C@@H]1CN([C@H](C)CO)C(=O)c2cc(NS(C)(=O)=O)ccc2O[C@@H]1CN(C)Cc1ccc(-c2ccccc2)cc1	0	14	1	-1	-1
O=C(O)c1cccc(N2C(=O)c3cccc(Oc4ccc(Cl)cc4)c3C2=O)c1	43*	0	3	1	0
Cc1ccc(C)n1-c1ccc(-c2ccn[nH]2)cc1	43*	-3	6	-2	-4
C=CCc1cccc(CNn2cnnc2)c1O	0	7	-7	2	-5
O=C(CCC1CCCN(Cc2ccc3c(c2)OCCO3)C1)NCc1ccc(F)c(F)c1 (stereo not given)	0	1	/	1	0
C[C@@H]1CN([C@H](C)CO)C(=O)c2cccc(NC(=O)C3CCCCC3)c2O[C@@H]1CN(C)CC1CC1	0	/	9	0	21*
CO[C@H]1CN(C)C(=O)c2ccc(NC(=O)NC(C)C)cc2OC[C@H](C)N(S(C)(=O)=O)C[C@@H]1C	/	-4	/	/	/
O=C(Cc1c[nH]c2ccccc12)NCc1ccco1	43*	3	/	6	-3
COC(=O)[C@@]1(Cc2ccccc2)[C@H]2C(=O)N(C)C(=O)[C@H]2[C@H]2CN=C(SCc3ccc(C)cc3)N21	/	3	0	14	9
COc1ccc(CNC(=O)N2CCN(c3ccccc3)CC2)cc1	0	-1	-7	-6	16*
CC(C)NC(=O)N[C@@H]1CC[C@H](CCNC(=O)C2CC2)O[C@@H]1CO	0	2	-3	0	11
COc1ccc2c3c(n(C)c2c1)[C@@H](CO)N(C(=O)Nc1ccc(F)cc1)CC31CN(C(=O)c2ccc3c(c2)OCO3)C1	0	/	/	-3	2
COc1ccc(/C=N/NC(=O)c2ccncc2)cc1Cn1nc([N+](=O)[O-])c(Br)c1C	-1	/	1	-1	20*
COc1ccc(CN2C[C@H](O)COC[C@@H]3O[C@H](CC(=O)NCCN4CCCC4)CC[C@H]32)cc1	0	-10	-1	1	-5
Cc1cccc2sc(NC(=O)C3CC3)nc12	0	-5	/	-1	24*
CCC(=O)Nc1ccc2c(c1)C(=O)N(C)C[C@H](OC)[C@H](C)CN(Cc1cccnc1)[C@@H](C)CO2	0	-4	3	/	-5
SMILES	FGF22 binding	FN deposit inh	PGC1a acetyl inh	ERAP1 inh	SIRT5 inh
CCc1ccc(NS(=O)(=O)c2ccc(C)c(C(=O)N3CCOCC3)c2)cc1	0	-3	/	83*	-1
CN(c1ccc(OCC(=O)NCc2cccnc2)cc1)S(=O)(=O)c1ccc(Cl)cc1	43*	3	-27	3	-5
COc1ccc(NC(=O)C(CC(=O)O)Cc2ccc(C)cc2)cc1 (stereo not given)	43*	-1	11	4	0
NNC(=O)c1ccc(CN2C(=O)c3cccc4cccc2c34)cc1	44*	7	/	3	-1
CCN(CC)Cc1c(C(=O)N/N=C/c2ccc(C)o2)nnn1-c1nonc1N	43	-5	3	-2	85*
COc1ccc(NC2CC(=O)N(c3cc([N+](=O)[O-])ccc3C)C2=O)cc1 (stereo not given)	43*	4	/	3	1
COc1ccc(S(=O)(=O)Nc2cccc3c2O[C@@H](CN(C)Cc2ccccc2)[C@H](C)CN([C@H](C)CO)C3=O)cc1	0	/	-26	1	0
COC(=O)c1ccc(NC(=O)C2CCN(S(C)(=O)=O)CC2)cc1	/	6	/	/	/
COc1ccc(S(=O)(=O)Nc2ccc3c(c2)C(=O)N([C@H](C)CO)C[C@@H](C)[C@H](CN(C)C(=O)Nc2ccc(C(F)(F)F)cc2)OCCCC[C@@H](C)O3)cc1	1.2*	-13	?	-3	2
C[C@@H]1CN([C@H](C)CO)C(=O)Cc2cc(NC(=O)Nc3cccc4ccccc34)ccc2O[C@H]1CN(C)Cc1ccc2c(c1)OCO2	0	/	-1	-5	17*
CC(=O)C1=C(O)C(=O)N(Cc2cccnc2)C1c1ccc(C(C)C)cc1 (stereo not given)	43*	-19	1	0	-1
Cc1c(C(=O)N2CCOCC2)c(S(=O)(=O)Nc2ccc(F)cc2)c(C)n1C	0	10	4	1	3
C[n+]1ccc(C(=O)Nc2ccccc2Cl)cc1	0	2	-14	102*	-3
